ChEMBL document CHEMBL1131340, “alpha-Substituted malonester amides: tools to define the relationship between ACAT inhibition and adrenal toxicity” (J Med Chem, 1998)
pIC50: −log10 of the molar value.

How the values were obtained:
Rattus norvegicus [1] = assay: Percent change in total cholesterol level in cholic acid (0.5%),cholesterol(1.5%),peanut oil(5.5%) fed rats at 30 mg/kg.; format: functional
Outline: (§1)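 Acute screen (APCC) in male Sprague-Dawley rats, 200–225 g. Compound given orally as a suspension in water with carboxymethylcellulose (1.5%) and Tween-20 (0.2%). Rats then ate a high-fat, high-cholesterol PCC meal (peanut oil 5.5%, cholesterol 1.5%, cholic acid 0.5%). Plasma total cholesterol measured and expressed as percent change from controls.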

Rattus norvegicus [2] = assay: Percent change in total cholesterol level in cholic acid (0.5%),cholesterol(1.5%),peanut oil(5.5%) fed rats at 3 mg/kg.; format: functional; outline: as §1
Rattus norvegicus [3] = assay: Percent of high density lipoprotein cholesterol was in cholesterol fed rat at the dose of 30 mg/kg; format: functional
Rattus norvegicus [4] = assay: Percent of non high density lipoprotein cholesterol measured in cholesterol fed rat at the dose of 30 mg/kg; format: functional
[5] = target: T1, Sterol O-acyltransferase 1 (Rattus norvegicus, UniProt O70536); assay: In vitro Acyl coenzyme A:cholesterol acyltransferase inhibition in hepatic microsomes isolated from cholesterol-fed rats; parameters: species or system Liver
T1 sequence (O70536 whole entry): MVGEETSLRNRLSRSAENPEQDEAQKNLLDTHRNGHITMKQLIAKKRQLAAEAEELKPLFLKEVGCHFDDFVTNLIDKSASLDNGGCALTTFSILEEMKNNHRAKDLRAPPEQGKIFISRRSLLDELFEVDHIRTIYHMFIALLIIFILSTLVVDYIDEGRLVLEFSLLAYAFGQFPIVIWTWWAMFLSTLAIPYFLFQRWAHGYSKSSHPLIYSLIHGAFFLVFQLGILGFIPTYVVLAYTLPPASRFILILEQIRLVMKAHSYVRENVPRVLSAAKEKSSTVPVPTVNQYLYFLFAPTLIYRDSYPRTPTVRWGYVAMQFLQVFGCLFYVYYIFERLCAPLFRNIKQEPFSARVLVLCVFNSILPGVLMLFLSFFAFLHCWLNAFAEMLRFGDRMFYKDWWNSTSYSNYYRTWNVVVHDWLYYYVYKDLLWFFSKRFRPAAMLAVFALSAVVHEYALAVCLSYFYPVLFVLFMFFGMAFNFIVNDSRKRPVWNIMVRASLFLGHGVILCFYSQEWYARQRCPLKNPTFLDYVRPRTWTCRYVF
Outline: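 Hepatic microsomes from cholesterol-fed rats (LAI screen); ACAT inhibition reported as IC50.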

Rattus norvegicus [6] = assay: Percent of high density lipoprotein cholesterol was measured in cholesterol fed rat at the dose of 10 mg/kg; format: functional
Rattus norvegicus [7] = assay: Percent of non high density lipoprotein cholesterol measured in cholesterol fed rat at the dose of 10 mg/kg; format: functional
Rattus norvegicus [8] = assay: Percent of high density lipoprotein cholesterol was in cholesterol fed rat at the dose of 10 mg/kg; format: functional
[9] = target: T2, Acyl-CoA:cholesterol acyltransferase (Oryctolagus cuniculus) (UniProt Q95214); assay: Percent inhibition of cholesterol of ACAT by ABIO bioassay at the dose of 25 mg/kg in rabbits.; format: functional, organism-based; parameters: dose 25 mg/kg
T2 sequence (whole entry): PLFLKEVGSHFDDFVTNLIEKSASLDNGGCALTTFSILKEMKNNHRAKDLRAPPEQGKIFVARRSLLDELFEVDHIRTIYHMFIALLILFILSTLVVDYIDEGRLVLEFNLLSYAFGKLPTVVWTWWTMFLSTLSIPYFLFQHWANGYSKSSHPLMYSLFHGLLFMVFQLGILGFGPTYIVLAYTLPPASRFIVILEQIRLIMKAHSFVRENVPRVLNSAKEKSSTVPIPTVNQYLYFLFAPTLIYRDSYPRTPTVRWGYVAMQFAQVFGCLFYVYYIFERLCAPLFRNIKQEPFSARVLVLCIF
Outline: (§2)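 Oral bioactivity (ABIO) in male New Zealand White rabbits, 1.2–1.5 kg. Compound given at 25 or 50 mg/kg in the daily meal (3% peanut oil, 3% coconut oil). Plasma extracts incubated with rat liver microsomes and ACAT reaction inhibition expressed as relative percent inhibition.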

Oryctolagus cuniculus [10] = assay: Plasma drug levels at the dose of 50 mg/kg in rabbit; format: functional, organism-based; parameters: dose 50 mg/kg
Outline: (§3)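 Male New Zealand White rabbits, 1.2–1.5 kg, dosed at 25 or 50 mg/kg in the daily meal (3% peanut oil, 3% coconut oil). Blood taken predose and at intervals up to 24 h. Plasma solvent-extracted and assayed by HPLC–UV; limit of quantitation 20 ng/mL.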

Oryctolagus cuniculus [11] = assay: Plasma drug levels at the dose of 25 mg/kg in rabbit; format: functional, organism-based; parameters: dose 25 mg/kg; outline: as §3
Rattus norvegicus [12] = species: Rattus norvegicus; assay: Percent of non high density lipoprotein cholesterol was measured in cholesterol fed rat by using aqueous vehicle; format: functional
Outline: (§4)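 Chronic PCC rat screen with drug and PCC diet given together for 7 days. Compound dosed either in an aqueous carboxymethylcellulose vehicle (PCC-CMC) or in an oleic acid vehicle (PCC-OA). Change in plasma non-HDL-C measured.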

Rattus norvegicus [13] = species: Rattus norvegicus; assay: Percent of non high density lipoprotein cholesterol was measured in cholesterol fed rat by using oleic acid vehicle; format: functional; outline: as §4
[14] = target: T2, Acyl-CoA:cholesterol acyltransferase (Oryctolagus cuniculus); assay: Percent inhibition of cholesterol of ACAT by ABIO bioassay at the dose of 50 mg/kg in rabbits.; format: functional, organism-based; parameters: dose 50 mg/kg; outline: as §2
Rattus norvegicus [15] = assay: Percent of total cholesterol was measured in cholesterol fed rat at the dose of 3 mg/kg
Rattus norvegicus [16] = assay: Percent of total cholesterol was measured in cholesterol fed rat at the dose of 30 mg/kg

Row | Compound | Delta TC (Rattus norvegicus [1]) [%] | Delta TC (Rattus norvegicus [2]) [%] | pIC50 [5] | also measured
1 | CCCCCCCCCCCCOC(=O)C(C(=O)Nc1c(OC)cc(OC)cc1OC)c1ccccc1 (stereo unspecified) | -51 | -51 |  | Of HDL-C (Rattus norvegicus [3]): 127%; Of non-HDL-C (Rattus norvegicus [4]): -71%
2 | CCOC(=O)C(C)(C)C(=O)Nc1c(C(C)C)cccc1C(C)C | -24 |  | < 6.00 | 
3 | CCCCCCCCCCCCCCCCOC(=O)C(C(=O)Nc1c(C(C)C)cccc1C(C)C)c1ccccc1 (stereo unspecified) | -26 |  |  | 
4 | CCCCCCCCCCCCC(C)OC(=O)C(C)(C)C(=O)Nc1c(C(C)C)cccc1C(C)C (stereo unspecified) |  |  | 7.68 | 
5 | CCCCC(C)(C)OC(=O)C(C(=O)Nc1c(C(C)C)cccc1C(C)C)c1ccccc1 (stereo unspecified) | -72 | -65 |  | 
6 | CCCCCC(C)OC(=O)C(C(=O)Nc1c(C(C)C)cccc1C(C)C)c1ccccc1 (stereo unspecified) | -67 | -61 | 7.40 | Delta HDL-C (Rattus norvegicus [6]): -1%; Delta non HDL-C (Rattus norvegicus [7]): -18%
7 | CCCCCCCCCCCCOC(=O)C(F)C(=O)Nc1c(C(C)C)cccc1C(C)C (stereo unspecified) | -36 |  | 7.49 | 
8 | CCCCCCCCCCCCC(C)OC(=O)C(C(=O)Nc1c(C(C)C)cccc1C(C)C)c1ccccc1 (stereo unspecified) | -61 | -46 |  | Of HDL-C (Rattus norvegicus [3]): 215%; Of non-HDL-C (Rattus norvegicus [4]): -75%
9 | CCCCCCCCOC(=O)C(C(=O)Nc1c(C(C)C)cccc1C(C)C)c1ccccc1 (stereo unspecified) | -56 | -46 |  | 
10 | CCCCCCCCCCCCCCOC(=O)C(C(=O)Nc1c(C(C)C)cccc1C(C)C)c1ccccc1 (stereo unspecified) | -49 |  | 7.80 | Of HDL-C (Rattus norvegicus [3]): 28%; Of non-HDL-C (Rattus norvegicus [4]): -57%
11 | CCCCCCCCCCCCCCCCCCOC(=O)C(C(=O)Nc1c(C(C)C)cccc1C(C)C)c1ccccc1 (stereo unspecified) | -25 |  | 6.70 | 
12 | CCCCCCCCCCCCC(C)(C)OC(=O)C(C(=O)Nc1c(OC)cc(OC)cc1OC)c1ccccc1 (stereo unspecified) |  |  | 7.70 | 
13 | CCCCCCCCCCCCC(C)OC(=O)C(C(=O)Nc1c(OC)cc(OC)cc1OC)c1ccccc1 (stereo unspecified) | -59 | -48 | 7.52 | Of HDL-C (Rattus norvegicus [3]): 272%; Of non-HDL-C (Rattus norvegicus [4]): -85%
14 | CCOC(=O)C(C(=O)Nc1c(C(C)C)cccc1C(C)C)c1ccccc1 (stereo unspecified) | -23 |  | < 5.30 | 
15 | CCCCCCCCCCCCCCC(C)(C)OC(=O)C(C(=O)Nc1c(C(C)C)cccc1C(C)C)c1ccccc1 (stereo unspecified) | -37 |  | 7.14 | 
16 | CCCCCCCOC(=O)C(C(=O)Nc1c(C(C)C)cccc1C(C)C)c1ccccc1 (stereo unspecified) | -71 | -47 | 7.30 | Of HDL-C (Rattus norvegicus [8]): 2%; Of non-HDL-C (Rattus norvegicus [7]): -21%
17 | CCCCCCCCCCCCOC(=O)C(C(=O)Nc1c(C(C)C)cccc1C(C)C)c1ccccn1 (stereo unspecified) | -43 |  | 8.10 | 
18 | CCCCCCCCCCCCOC(=O)C(C(=O)Nc1c(C(C)C)cc(C(C)C)cc1C(C)C)c1ccccc1 (stereo unspecified) | -21 |  | 7.25 | 
19 | CCCCCCCCCCCCOC(=O)C(C(=O)Nc1c(C(C)C)cc(C(C)C)cc1C(C)C)c1ccccn1 (stereo unspecified) | -9 |  | 6.74 | 
20 | CCCCCCCCCCC(C)OC(=O)C(C(=O)Nc1c(C(C)C)cccc1C(C)C)c1ccccc1 (stereo unspecified) | -37 |  | 7.89 | Of HDL-C (Rattus norvegicus [3]): 97%; Of non-HDL-C (Rattus norvegicus [4]): -64%
21 | CCCCCCCCCCCCC(C)(C)OC(=O)C(C(=O)Nc1c(C(C)C)cccc1C(C)C)c1ccccc1 (stereo unspecified) | -26 |  | 7.92 | 
22 | CCCCCCCCCCCCOC(=O)C(C(=O)Nc1c(C(C)C)cccc1C(C)C)c1ccccc1 (stereo unspecified) | -63 | -29 | 8.00 | inhibition [9]: 99%; Plasma level (Oryctolagus cuniculus [10]): 140 ng/mL; Plasma level (Oryctolagus cuniculus [11]): 131 ng/mL; Non-HDL-C (Rattus norvegicus [12]): -54%; Non-HDL-C (Rattus norvegicus [13]): -54%; Of HDL-C (Rattus norvegicus [3]): 148%; Of non-HDL-C (Rattus norvegicus [4]): -80%; inhibition [14]: 100%; TC (Rattus norvegicus [15]): -29%; TC (Rattus norvegicus [16]): -63%
23 | CCCCCCCCCOC(=O)C(C(=O)Nc1c(C(C)C)cccc1C(C)C)c1ccccc1 (stereo unspecified) | -67 | -53 | 7.92 | 
24 | CCCCCCCCCCOC(=O)C(C(=O)Nc1c(C(C)C)cccc1C(C)C)c1ccccc1 (stereo unspecified) | -58 | -27 | 7.89 | Of HDL-C (Rattus norvegicus [8]): -5%; Of non-HDL-C (Rattus norvegicus [7]): 21%
25 | CCCOC(=O)C(C(=O)Nc1c(C(C)C)cccc1C(C)C)c1ccccc1 (stereo unspecified) | -20 |  | < 6.00 | 
26 | CCOC(=O)C(F)C(=O)Nc1c(C(C)C)cccc1C(C)C (stereo unspecified) | 1 |  | < 6.00 | 
